The source made the active and inactive calls. No cut-off for these calls is given here.
Columns and labels:
[1] = system: Trypanosoma brucei rhodesiense; assay: Antitrypanosomal activity against Trypanosoma brucei rhodesiense STIB900 infected in NMRI mouse assessed as cured animal at 2 mg/kg, ip administered for 4 days; assay type: functional, organism-based; design: dose 2 mg/kg
Method in brief: (§1)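 Female NMRI mice, acute infection model with T. b. rhodesiense STIB900. Compound given as a single daily dose for four days, intraperitoneally or orally. Cure means survival to 60 days post-infection without parasitaemia relapse. Mean survival recorded in days.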

[2] = system: Trypanosoma brucei rhodesiense; assay: Antitrypanosomal activity against Trypanosoma brucei rhodesiense STIB900 infected in NMRI mouse assessed as mean survival days at 2 mg/kg, ip administered for 4 days; assay type: functional; settings: route intraperitoneal; method in brief: as §1
[3] = Selectivity index, ratio of IC50 for rat L6 cells to IC50 for Trypanosoma brucei rhodesiense STIB900; assay type: toxicity, cell-based; settings: read-out: Ratio IC50
Method in brief: (§2)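 SI = IC50 in rat L6 myoblasts / IC50 against the parasite (T. b. rhodesiense STIB900 or P. falciparum K1). Each IC50 is the average of duplicate determinations.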

[4] = system: Trypanosoma brucei rhodesiense; assay: Antitrypanosomal activity against Trypanosoma brucei rhodesiense STIB900 infected in NMRI mouse assessed as cured animal at 20 mg/kg, ip administered for 4 days; assay type: functional, organism-based; design: dose 20 mg/kg
Method in brief: (§3)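 Acute model in female NMRI mice infected with T. b. rhodesiense STIB900. Single daily doses given for four days, intraperitoneally or orally. Mice surviving 60 days post-infection without parasitaemia relapse counted as cured; result reported as cured/infected out of 4 mice per group, with mean survival in days.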

[5] = system: Trypanosoma brucei rhodesiense; assay: Antitrypanosomal activity against Trypanosoma brucei rhodesiense STIB900 infected in NMRI mouse assessed as mean survival days at 20 mg/kg, ip administered for 4 days; assay type: functional; settings: route intraperitoneal; method in brief: as §1
L6 = assay: Cytotoxicity against rat L6 cells after 72 hrs by Alamar blue assay; assay type: cell-based; settings: L6, 72 h
Method in brief: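 Rat L6 myoblast cells; cytotoxic IC50 taken as the average of duplicate determinations.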

[6] = Selectivity index, ratio of IC50 for rat L6 cells to IC50 for chloroquine-resistant Plasmodium falciparum K1; assay type: toxicity, cell-based; settings: read-out: Ratio IC50; method in brief: as §2
Plasmodium falciparum = assay: Antiplasmodial activity against chloroquine-resistant Plasmodium falciparum K1; assay type: functional, organism-based
Method in brief: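 Chloroquine-resistant K1 strain tested in vitro. IC50 is the average of duplicate determinations.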

[7] = system: Trypanosoma brucei rhodesiense; assay: Antitrypanosomal activity against Trypanosoma brucei rhodesiense STIB900 after 72 hrs by Alamar blue assay; assay type: functional, organism-based; settings: STIB900, 72 h
[8] = system: Trypanosoma brucei rhodesiense; assay: Antitrypanosomal activity against Trypanosoma brucei rhodesiense STIB900 infected in NMRI mouse assessed as mean survival days at 25 mg/kg, po administered for 4 days; assay type: functional; method in brief: as §1
[9] = system: Trypanosoma brucei rhodesiense; assay: Antitrypanosomal activity against Trypanosoma brucei rhodesiense STIB900 infected in NMRI mouse assessed as mean survival days at 100 mg/kg, po administered for 4 days; assay type: functional; method in brief: as §1
Leishmania donovani = assay: Antileishmanial activity against amastigotes of Leishmania donovani MHOM/SD/62/IS-CL2D; assay type: functional, organism-based
Method in brief: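 Axenic amastigotes of L. donovani MHOM/SD/62/IS-CL2D; IC50 taken as the average of at least two determinations.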

[10] = Selectivity index, ratio of IC50 for rat L6 cells to IC50 for amastigotes of Leishmania donovani; assay type: toxicity, cell-based; settings: read-out: Ratio IC50
Method in brief: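 SI = IC50 in rat L6 myoblasts / IC50 against L. donovani MHOM/SD/62/IS-CL2D axenic amastigotes. The amastigote IC50 is the average of at least two determinations; the L6 IC50 is the average of duplicates.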

[11] = system: Trypanosoma brucei rhodesiense; assay: Antitrypanosomal activity against Trypanosoma brucei rhodesiense STIB900 infected in NMRI mouse assessed as cured animal at 100 mg/kg, po administered for 4 days; assay type: functional, organism-based; design: dose 100 mg/kg; method in brief: as §3
[12] = system: Trypanosoma brucei rhodesiense; assay: Antitrypanosomal activity against Trypanosoma brucei rhodesiense STIB900 infected in NMRI mouse assessed as cured animal at 25 mg/kg, po administered for 4 days; assay type: functional, organism-based; design: dose 25 mg/kg; method in brief: as §3
[13] = system: Trypanosoma brucei rhodesiense; assay: Antitrypanosomal activity against Trypanosoma brucei rhodesiense STIB900 infected in NMRI mouse assessed as cured animal at 5 mg/kg, ip administered for 4 days; assay type: functional, organism-based; design: dose 5 mg/kg; method in brief: as §3
[14] = system: Trypanosoma brucei rhodesiense; assay: Antitrypanosomal activity against Trypanosoma brucei rhodesiense STIB900 infected in NMRI mouse assessed as mean survival days at 5 mg/kg, ip administered for 4 days; assay type: functional; settings: route intraperitoneal; method in brief: as §1

Structure (SMILES) | Activity [1] | MSD [2] | selectivity ratio [3] | Activity [4] | MSD [5] | IC50 (L6) | selectivity ratio [6] | IC50 (Plasmodium falciparum) | IC50 [7] | MSD [8] | MSD [9] | IC50 (Leishmania donovani) | selectivity ratio [10] | Activity [11] | Activity [12] | Activity [13] | MSD [14]
Nc1nc(N)nc(Nc2ccc([As]3SCC(CO)S3)cc2)n1 (centres undefined) [MELARSOPROL] | Active | >60 days | 1220 | – | – | – | – | – | – | – | – | – | – | – | – | – | –
N=C(N)c1ccc(OCc2cccc(C(=N)N)c2)cc1 | – | – | 250 | inactive | 25.25 days | 5.93 µM | 168 | 0.035 µM | 0.024 µM | – | – | – | – | – | – | – | –
Cl.Cl.N/C(=N\O)c1ccc(COc2ccc(/C(N)=N/O)cc2)cc1 | – | – | < 1 | – | – | 8.28 µM | < 1 | 9.49 µM | > 238 µM | >31.7 days | >46.25 days | > 100 µM | < 1 | – | – | – | –
Cl.Cl.N/C(=N\O)c1cccc(COc2c(Br)cc(/C(N)=N/O)cc2Br)c1 | – | – | 4 | – | – | 26.8 µM | 4 | 7.56 µM | 6.89 µM | 20.75 days | >60 days | 61.1 µM | < 1 | Active | inactive | – | –
N=C(N)c1cccc(COc2c(I)cc(C(=N)N)cc2I)c1 | – | – | 5680 | – | – | 19.3 µM | 291 | 0.0664 µM | 0.003 µM | – | – | 1.39 µM | 14 | – | – | inactive | 21.25 days
COc1cc(C(=N)N)ccc1OCc1cccc(C(=N)N)c1 | – | – | 4400 | – | – | 85.4 µM | 2760 | 0.031 µM | 0.019 µM | – | – | 28.6 µM | 3 | – | – | inactive | 22 days
N=C(N)c1ccc(COc2c(I)cc(C(=N)N)cc2I)cc1 | – | – | 1170 | – | – | 13.8 µM | 746 | 0.019 µM | 0.012 µM | – | – | 1.6 µM | 9 | – | – | inactive | 24.5 days
N=C(N)c1cccc(COc2cccc(C(=N)N)c2)c1 | – | – | 248 | inactive | 19.8 days | 24 µM | 198 | 0.121 µM | 0.097 µM | – | – | – | – | – | – | – | –
